One series has as its system HuT78. Nature of the series: Cytotoxicity against human HUT78 cells after 72 hrs by MTS assay. In kind it is functional. As to conditions: HuT78, 72 h.
Another series concerns Jurkat. Put plainly: Cytotoxicity against human Jurkat cells after 72 hrs by MTS assay. The class given is functional.
Another series concerns BXPC-3. Put plainly: Cytotoxicity against human BxPC3 cells after 72 hrs by MTS assay. In kind it is functional. As to conditions: BXPC-3, 72 h.
A short description of series [1]: Cytotoxicity against HDF after 72 hrs by MTS assay. As to conditions: human, HDF cells.
The nature of series [2]: Half life in mouse liver microsomes at 0.4 ug/mL by HPLC-MS analysis in presence of NADPH. The class given is ADME, Microsome.
The test system of a further series is HCT-116. Nature of the series: Cytotoxicity against human HCT116 cells after 72 hrs by MTS assay. The class given is functional. To be noted: HCT-116, 72 h.
The next series relates to Liver. Put plainly: Half life in mouse liver microsomes assessed as gluconoride formation at 0.4 ug/mL by HPLC-MS analysis in presence of UDPGA. The class given is ADME, Microsome. The method in brief:
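Mouse liver microsome incubation run for phase II conjugation, with UDPGA added. Half-life was determined, and the glucuronide conjugate was detected by mass spectrometry.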

The target of series [3] is T1, Histone deacetylase 8 (Homo sapiens, UniProt Q9BY41).
T1 sequence (Q9BY41 whole entry): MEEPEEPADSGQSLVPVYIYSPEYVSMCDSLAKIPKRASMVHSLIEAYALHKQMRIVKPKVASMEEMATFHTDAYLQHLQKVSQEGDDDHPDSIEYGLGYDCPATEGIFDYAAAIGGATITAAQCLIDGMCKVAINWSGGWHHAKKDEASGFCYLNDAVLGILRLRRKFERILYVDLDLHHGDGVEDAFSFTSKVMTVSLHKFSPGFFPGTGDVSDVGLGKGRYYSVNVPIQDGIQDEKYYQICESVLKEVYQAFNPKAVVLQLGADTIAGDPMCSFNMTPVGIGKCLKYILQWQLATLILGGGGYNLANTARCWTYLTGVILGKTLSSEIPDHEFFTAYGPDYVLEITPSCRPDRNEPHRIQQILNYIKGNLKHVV
Nature of the series: Competitive inhibition of human recombinant HDAC8 by Michaelis-Menten equation analysis.

For another series, the target named is Histone deacetylase 5 (Homo sapiens, UniProt Q9UQL6). Put plainly: Inhibition of human recombinant HDAC5 by Michaelis-Menten equation analysis.
Series [4] concerns the target T2, Protein deacetylase HDAC6 (Homo sapiens, UniProt Q9UBN7).
T2 sequence (Q9UBN7 whole entry): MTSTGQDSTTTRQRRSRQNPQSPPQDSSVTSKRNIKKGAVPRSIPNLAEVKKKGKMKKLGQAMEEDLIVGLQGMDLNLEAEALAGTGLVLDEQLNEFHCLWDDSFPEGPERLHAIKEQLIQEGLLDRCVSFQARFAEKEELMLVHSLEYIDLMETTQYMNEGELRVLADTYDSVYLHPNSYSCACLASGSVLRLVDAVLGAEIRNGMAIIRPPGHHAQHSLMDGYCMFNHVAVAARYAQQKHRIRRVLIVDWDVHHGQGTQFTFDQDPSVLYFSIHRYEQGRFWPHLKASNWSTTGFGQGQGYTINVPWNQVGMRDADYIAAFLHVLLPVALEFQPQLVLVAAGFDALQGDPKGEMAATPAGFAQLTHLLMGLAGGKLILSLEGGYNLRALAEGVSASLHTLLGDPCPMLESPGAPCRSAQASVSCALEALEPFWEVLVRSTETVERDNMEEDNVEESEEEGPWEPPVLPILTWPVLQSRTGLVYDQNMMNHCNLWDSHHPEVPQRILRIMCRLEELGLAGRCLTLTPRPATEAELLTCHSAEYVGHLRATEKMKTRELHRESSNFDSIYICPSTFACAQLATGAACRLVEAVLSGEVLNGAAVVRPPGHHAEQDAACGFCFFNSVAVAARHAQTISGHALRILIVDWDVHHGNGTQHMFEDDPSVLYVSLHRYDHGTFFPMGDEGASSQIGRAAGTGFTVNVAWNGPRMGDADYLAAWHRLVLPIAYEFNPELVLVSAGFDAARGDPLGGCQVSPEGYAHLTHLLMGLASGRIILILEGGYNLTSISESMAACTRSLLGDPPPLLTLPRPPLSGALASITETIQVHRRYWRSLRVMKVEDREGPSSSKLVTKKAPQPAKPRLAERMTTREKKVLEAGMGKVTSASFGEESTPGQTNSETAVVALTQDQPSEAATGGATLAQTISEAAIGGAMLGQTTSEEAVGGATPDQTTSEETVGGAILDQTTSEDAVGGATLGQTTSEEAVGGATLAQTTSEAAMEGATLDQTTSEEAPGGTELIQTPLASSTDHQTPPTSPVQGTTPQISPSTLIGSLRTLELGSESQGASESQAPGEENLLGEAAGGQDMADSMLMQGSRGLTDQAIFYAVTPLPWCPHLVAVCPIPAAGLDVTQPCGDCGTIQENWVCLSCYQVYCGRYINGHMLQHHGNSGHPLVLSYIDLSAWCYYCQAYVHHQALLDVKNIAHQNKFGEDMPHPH
Put plainly: Inhibition of human recombinant HDAC6 by Michaelis-Menten equation analysis.

The target of the next series is Histone deacetylase 1 (Homo sapiens, UniProt Q13547). Nature of the series: Inhibition of human recombinant HDAC1 by Michaelis-Menten equation analysis.
In another series the target is Histone deacetylase 2 (Homo sapiens, UniProt Q92769). Nature of the series: Inhibition of human recombinant HDAC2 by Michaelis-Menten equation analysis.
In series [5] the target is T1, Histone deacetylase 8. Nature of the series: Inhibition of human recombinant HDAC8 by Michaelis-Menten equation analysis.
A further series deals with Histone deacetylase 4 (Homo sapiens, UniProt P56524). Put plainly: Inhibition of human recombinant HDAC4 by Michaelis-Menten equation analysis.
The species named for series [6] is Homo sapiens. Nature of the series: Selectivity ratio of Ki for human recombinant HDAC5 to Ki for human recombinant HDAC2.
The species entered for series [7] is Homo sapiens. Nature of the series: Selectivity ratio of Ki for human recombinant HDAC8 to Ki for human recombinant HDAC2.
For series [8], the species on record is Homo sapiens. Put plainly: Selectivity ratio of Ki for human recombinant HDAC6 to Ki for human recombinant HDAC2.
Series [9] is filed under the species Homo sapiens. Put plainly: Selectivity ratio of Ki for human recombinant HDAC4 to Ki for human recombinant HDAC2.
The species named for series [10] is Homo sapiens. Nature of the series: Selectivity ratio of Ki for human recombinant HDAC1 to Ki for human recombinant HDAC2.

pKi: −log10 of the molar value.

Data on 3 compounds can be found in ChEMBL document CHEMBL2407068, “Tropolones as lead-like natural products: the development of potent and selective histone deacetylase inhibitors” (ACS Med Chem Lett, 2013).

Sequence of Histone deacetylase 4 (P56524 whole entry): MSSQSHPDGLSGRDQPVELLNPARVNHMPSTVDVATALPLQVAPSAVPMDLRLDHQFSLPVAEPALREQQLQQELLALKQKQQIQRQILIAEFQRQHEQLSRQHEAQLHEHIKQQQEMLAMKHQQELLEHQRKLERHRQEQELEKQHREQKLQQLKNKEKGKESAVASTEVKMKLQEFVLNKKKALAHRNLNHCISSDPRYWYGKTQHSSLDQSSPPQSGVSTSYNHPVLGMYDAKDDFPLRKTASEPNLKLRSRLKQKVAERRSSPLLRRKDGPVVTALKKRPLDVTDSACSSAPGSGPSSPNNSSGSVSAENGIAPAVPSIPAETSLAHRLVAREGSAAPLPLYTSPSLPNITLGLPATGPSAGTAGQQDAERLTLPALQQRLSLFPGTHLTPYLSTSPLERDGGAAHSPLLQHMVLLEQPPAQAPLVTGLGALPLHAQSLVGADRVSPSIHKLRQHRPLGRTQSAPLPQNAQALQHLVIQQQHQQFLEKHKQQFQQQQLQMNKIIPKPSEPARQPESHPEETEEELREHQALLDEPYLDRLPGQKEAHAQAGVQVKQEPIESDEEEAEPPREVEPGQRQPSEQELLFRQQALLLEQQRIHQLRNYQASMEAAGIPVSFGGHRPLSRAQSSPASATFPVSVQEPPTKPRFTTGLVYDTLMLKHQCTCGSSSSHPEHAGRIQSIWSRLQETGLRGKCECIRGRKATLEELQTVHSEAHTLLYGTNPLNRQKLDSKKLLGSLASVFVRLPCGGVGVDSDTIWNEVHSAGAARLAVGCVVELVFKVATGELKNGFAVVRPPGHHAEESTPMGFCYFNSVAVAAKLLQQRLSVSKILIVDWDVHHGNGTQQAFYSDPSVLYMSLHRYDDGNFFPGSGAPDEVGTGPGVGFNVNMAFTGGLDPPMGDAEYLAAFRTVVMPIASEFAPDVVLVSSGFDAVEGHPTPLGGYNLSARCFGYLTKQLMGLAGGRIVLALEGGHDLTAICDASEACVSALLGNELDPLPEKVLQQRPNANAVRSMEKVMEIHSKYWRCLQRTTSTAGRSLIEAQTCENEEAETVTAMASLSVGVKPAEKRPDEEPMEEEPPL
Sequence of Histone deacetylase 2 (Q92769 whole entry): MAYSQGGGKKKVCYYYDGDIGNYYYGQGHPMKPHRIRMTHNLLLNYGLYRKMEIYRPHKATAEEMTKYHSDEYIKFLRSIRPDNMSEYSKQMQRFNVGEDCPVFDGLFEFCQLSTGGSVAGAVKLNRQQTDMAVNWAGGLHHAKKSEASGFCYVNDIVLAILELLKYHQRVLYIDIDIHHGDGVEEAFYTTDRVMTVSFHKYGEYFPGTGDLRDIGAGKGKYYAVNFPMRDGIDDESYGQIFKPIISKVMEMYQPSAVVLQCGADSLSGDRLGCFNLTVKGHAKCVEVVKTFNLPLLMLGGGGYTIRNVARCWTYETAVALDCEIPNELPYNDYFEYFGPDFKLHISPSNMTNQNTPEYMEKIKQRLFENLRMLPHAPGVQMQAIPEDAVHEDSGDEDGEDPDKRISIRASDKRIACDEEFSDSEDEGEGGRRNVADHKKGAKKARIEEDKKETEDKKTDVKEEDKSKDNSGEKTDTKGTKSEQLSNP
Sequence of Histone deacetylase 5 (Q9UQL6 whole entry): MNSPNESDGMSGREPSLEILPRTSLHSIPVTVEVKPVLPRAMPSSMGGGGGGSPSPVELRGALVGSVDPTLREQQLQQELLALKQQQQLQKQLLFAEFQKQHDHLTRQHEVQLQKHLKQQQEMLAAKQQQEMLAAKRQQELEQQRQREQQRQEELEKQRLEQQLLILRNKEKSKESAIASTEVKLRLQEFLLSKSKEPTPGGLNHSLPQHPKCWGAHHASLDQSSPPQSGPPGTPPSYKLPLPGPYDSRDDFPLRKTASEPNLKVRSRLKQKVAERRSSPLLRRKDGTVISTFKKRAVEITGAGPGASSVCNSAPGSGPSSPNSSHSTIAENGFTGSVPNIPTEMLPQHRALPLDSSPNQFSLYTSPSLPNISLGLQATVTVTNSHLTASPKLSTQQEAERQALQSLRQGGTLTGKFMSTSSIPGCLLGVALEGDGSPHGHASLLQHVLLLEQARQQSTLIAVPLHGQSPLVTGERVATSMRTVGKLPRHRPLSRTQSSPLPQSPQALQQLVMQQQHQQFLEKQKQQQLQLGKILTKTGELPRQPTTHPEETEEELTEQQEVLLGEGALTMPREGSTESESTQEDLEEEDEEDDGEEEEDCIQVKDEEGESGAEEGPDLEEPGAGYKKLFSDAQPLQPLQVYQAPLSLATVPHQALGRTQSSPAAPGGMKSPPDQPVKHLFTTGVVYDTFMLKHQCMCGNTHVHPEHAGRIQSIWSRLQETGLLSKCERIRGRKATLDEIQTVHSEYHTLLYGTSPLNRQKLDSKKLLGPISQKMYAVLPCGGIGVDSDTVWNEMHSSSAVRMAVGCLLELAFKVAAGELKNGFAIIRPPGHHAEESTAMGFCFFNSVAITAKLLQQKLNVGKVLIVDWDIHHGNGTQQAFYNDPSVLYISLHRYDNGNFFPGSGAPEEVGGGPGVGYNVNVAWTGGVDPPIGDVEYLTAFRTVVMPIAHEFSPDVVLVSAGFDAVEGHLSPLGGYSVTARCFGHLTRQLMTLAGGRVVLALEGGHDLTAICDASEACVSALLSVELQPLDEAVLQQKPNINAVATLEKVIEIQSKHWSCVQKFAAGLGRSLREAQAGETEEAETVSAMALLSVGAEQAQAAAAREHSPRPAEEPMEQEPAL
Sequence of Histone deacetylase 1 (Q13547 whole entry): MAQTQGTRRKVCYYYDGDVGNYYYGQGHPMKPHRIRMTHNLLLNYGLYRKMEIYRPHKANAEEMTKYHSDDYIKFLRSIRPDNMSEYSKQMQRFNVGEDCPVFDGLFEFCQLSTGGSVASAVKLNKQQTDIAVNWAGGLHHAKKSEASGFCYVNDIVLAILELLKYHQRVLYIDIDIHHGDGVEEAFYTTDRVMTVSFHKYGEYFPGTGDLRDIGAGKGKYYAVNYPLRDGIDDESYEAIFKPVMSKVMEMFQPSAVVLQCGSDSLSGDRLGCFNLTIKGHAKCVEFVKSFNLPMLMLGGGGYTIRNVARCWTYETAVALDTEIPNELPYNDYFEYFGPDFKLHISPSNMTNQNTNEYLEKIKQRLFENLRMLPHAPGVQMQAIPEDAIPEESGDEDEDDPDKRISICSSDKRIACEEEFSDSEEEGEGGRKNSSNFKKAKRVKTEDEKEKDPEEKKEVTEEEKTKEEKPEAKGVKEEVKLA

On to `O=C(CCCCCCC(=O)Nc1ccccc1)NO` [VORINOSTAT], for which the 50% growth inhibitory concentration (GI50) in the series with HuT78 came out at 2.1 µM; in the series with Jurkat it was 0.9 µM; in the series on BXPC-3 it was 5.56 µM; in the series on HCT-116, 2.5 µM. Moreover, the GI50 at 72 h in series [1] amounted to 18.9 µM. Also, the half-life at 0.4 ug/mL in [2] came out at 0.467 h.

In the case of `O=c1c(O)ccccc1-c1ccccc1`, the t1/2 in the series on Liver was more than 1 h. Also, the negative logarithm of the Ki (pKi) on Histone deacetylase 8 [3] was 9.28; at Histone deacetylase 5, less than 5.60; in [4] it was 6.28; at Histone deacetylase 1 it was less than 5.60; at Histone deacetylase 2, 9.59; on Histone deacetylase 8 [5], 8.96. Besides, the negative-log Ki (pKi) on Histone deacetylase 4 is less than 4.70. Moreover, the GI50 with HuT78 turned out to be 7.83 µM; with Jurkat, 3.33 µM; in the series on BXPC-3, 29.4 µM; in the series with HCT-116, 15.2 µM. Also, halving of growth in series [1] (GI50 at 72 h) required 96.5 µM. Also, the half-life at 0.4 ug/mL in [2] was 1.55 h.

As to `COc1ccc(-c2ccccc(O)c2=O)c(OC)c1OC`, the Ratio Ki in the series filed under Homo sapiens [6], in the series filed under Homo sapiens [7], in the series filed under Homo sapiens [8], in the series filed under Homo sapiens [9] and in the series filed under Homo sapiens [10] was more than 100 in each case. In addition, the t1/2 in the series on Liver was more than 1 h. For the same compound, the GI50 came out at 4.74 µM in the series on HuT78, 1.86 µM in the series with Jurkat, 21 µM in the series with BXPC-3 and 35 µM with HCT-116. Besides, the pKi at Histone deacetylase 5 is less than 5.60; in series [4], less than 5.60; on Histone deacetylase 1, less than 5.60; on Histone deacetylase 2 it was 9.64; at Histone deacetylase 8 [5], 6.91; at Histone deacetylase 4, less than 4.70. The same compound displayed a GI50 at 72 h in [1] of more than 100 µM.
